Reference: ChEMBL document CHEMBL1146239, “Kadsuphilols A-H, oxygenated lignans from Kadsura philippinensis” (J Nat Prod, 2007)

Legend:
Assay type in all cases: functional
[1] = DPPH radical scavenging activity at 100 uM
Summary of the method: (§1)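 Compound dilutions prepared in 100% DMSO, mixed with 100 µM DPPH in ethanol at 37 °C, shaken vigorously and left to stand 30 min. Absorbance read at 517 nm by UV-vis spectrophotometry. Scavenging reported as percent at 100, 50, 25, 12.5 and 6.25 µM. Vitamins C and E served as standards.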

[2] = DPPH radical scavenging activity at 6.25 uM; summary of the method: as §1
[3] = DPPH radical scavenging activity at 25 uM; summary of the method: as §1
[4] = DPPH radical scavenging activity at 50 uM; summary of the method: as §1
[5] = DPPH radical scavenging activity at 12.5 uM; summary of the method: as §1

| Molecule | Activity [1] [%] | Activity [2] [%] | Activity [3] [%] | Activity [4] [%] | Activity [5] [%] | inhibition [1] [%] |
| --- | --- | --- | --- | --- | --- | --- |
| VITAMIN E | 17.6 | 1.3 | 12.6 | 12.9 | 4.9 |  |
| C/C=C(\C)C(=O)O[C@@H]1c2cc3c(c4c2C2(CO4)C(=O)C(OC)=C(OC)C=C2[C@@H](OC(=O)c2ccccc2)[C@@](C)(O)[C@H]1C)OCO3 (stereo not given in full) | 35.6 | 20.2 | 32 | 33.9 | 13.8 |  |
| COc1cc2c(c(O)c1OC)-c1c(cc3c(c1OC)OCO3)[C@H](OC(=O)c1ccccc1)[C@H](C)[C@H](C)[C@H]2OC(C)=O | -23.1 | -35.6 | -32.2 | -30.8 | -33.8 |  |
| C/C=C(\C)C(=O)O[C@H]1c2cc3c(c(OC)c2-c2c(cc(OC)c(OC)c2O)[C@H](OC(=O)/C(C)=C/C)[C@@]2(CO2)[C@H]1C)OCO3 |  | 47.4 | 48.1 | 51.4 | 46.2 | 54.7 |
| C/C=C(\C)C(=O)O[C@@H]1C2=CC(OC)=C(OC)C(=O)C23COc2c4c(cc(c23)[C@@H](OC(=O)c2ccccc2)[C@H](C)[C@]1(C)O)OCO4 (stereo not given in full) | 12.9 | 8.6 | 11.4 | 12.8 | 10.3 |  |
| COc1cc2c(c(O)c1OC)-c1c(cc3c(c1OC)OCO3)[C@H](O)[C@H](C)[C@H](C)C2 | -4.2 | -38.9 | -10.7 | -1.6 | -18.5 |  |
| COc1cc2c(c(OC)c1O)-c1c(cc(OC)c(OC)c1O)C[C@@H](C)[C@@H](C)[C@H]2OC(=O)/C=C/c1ccccc1 | 38.1 | 10 | 32.2 | 34.4 | 28.1 |  |
| C/C=C(\C)C(=O)O[C@H]1[C@@](C)(O)[C@@H](C)[C@H]2O[C@@]13CC(OC)=C(OC)C(=O)C31COc3c4c(cc2c31)OCO4 (stereo not given in full) | 8.4 | 3.9 | 6.1 | 6.6 | 3.9 |  |
| O=C1O[C@H]([C@@H](O)CO)C(O)=C1O | 39 | 19.2 | 24.9 | 36.7 | 20.7 |  |
| C/C=C(\C)C(=O)O[C@H]1[C@@](C)(O)[C@@H](C)[C@H]2O[C@@]13CC(=O)C(OC)=C(OC)C31COc3c4c(cc2c31)OCO4 (stereo not given in full) | -2.8 | -5.3 | -3.2 | -3.7 | -4.7 |  |
